Source: ChEMBL document CHEMBL2150917, “Lignopurines: a new family of hybrids between cyclolignans and purines. Synthesis and biological evaluation” (2012)
Activity calls are given as the source filed them. No cut-off for these calls is given here.

Assays:
[1] = test system: A549; test: Growth inhibition of human A549 cells after 72 hrs by SRB assay; format: functional; conditions: A549, 72 h
Method in brief: (§1)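 Cells seeded at 5×10^3/well in RPMI and attached for 18 h drug-free. Samples added in DMSO/H2O 3:7 for 72 h exposure. Cells then fixed with cold TCA for 60 min at 4 °C, stained with 0.4% SRB in 1% acetic acid for 10 min, stain solubilized in Tris and read at 490 nm. GI50 from 100×[(T−T0)/(C−T0)]=50; mean of triplicates.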

[2] = test system: MDA-MB-231; test: Growth inhibition of human MDA-MB-231 cells after 72 hrs by SRB assay; format: functional; conditions: MDA-MB-231, 72 h; method in brief: as §1
[3] = test system: HT-29; test: Growth inhibition of human HT-29 cells after 72 hrs by SRB assay; format: functional; conditions: HT-29, 72 h; method in brief: as §1
[4] = test system: HeLa; test: Induction of cell cycle arrest in human HeLa cells assessed as accumulation at G2/M phase at 1 uM after 24 hrs by propidium iodide staining-based FACS flow cytometry; format: functional
Method in brief: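 Mycoplasma-negative HeLa cells in DMEM with 10% heat-inactivated FCS, 2 mM L-glutamine, penicillin/streptomycin, 37 °C, 5% CO2; exposed to 1 µM for 24 h alongside untreated controls. 3–5×10^5 cells fixed overnight in 70% ethanol at 4 °C, PBS-washed, 1 h with 1 mg/mL RNase A plus 20 µg/mL propidium iodide at room temperature; flow cytometry for % G2/M; three independent experiments.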

[5] = test system: HeLa; test: Disruption of microtubule network in human HeLa cells at 1 uM after 24 hrs by DAPI staining-based confocal laser scanning microscopy relative to control; format: cell-based
Method in brief: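 HeLa cells in DMEM with 10% heat-inactivated FCS, 2 mM L-glutamine, penicillin/streptomycin, 37 °C, 5% CO2, grown on poly-L-lysine coverslips; 1 µM, 24 h. Fixed in 4% paraformaldehyde in HPEM (pH 6.6), 0.5% Triton X-100 permeabilized, anti-alpha-tubulin mouse mAb (1:150), Cy2 anti-mouse IgG, DAPI nuclei; confocal imaging versus untreated cells; at least three experiments.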

SMILES | GI50 [1] [nM] | GI50 [2] [nM] | GI50 [3] [nM] | Activity [4] | Activity [5]
COc1cc([C@@H]2c3cc4c(cc3C=C(C=O)[C@H]2C(=O)OCCCCCCn2cnc3ncnc(Cl)c32)OCO4)cc(OC)c1OC | 1200 | 3700 | 1700 | Active | Active
COC(=O)[C@@H]1C(C=O)=Cc2cc3c(cc2[C@H]1c1cc(OC)c(OC)c(OC)c1)OCO3 [PODOPHYLLIC ALDEHYDE] | 60 | 200 | 39 |  | 
COc1cc([C@@H]2c3cc4c(cc3C=C(C=O)[C@H]2C(=O)OCCCn2cnc3cncnc32)OCO4)cc(OC)c1OC | 790 | 7700 | 710 | Active | Active
COc1cc([C@@H]2c3cc4c(cc3C=C(C=O)[C@H]2C(=O)OCCCBr)OCO4)cc(OC)c1OC | 190 | 130 | 140 |  | 
COc1cc(-c2c(C(=O)OCCCn3cnc4c(Cl)ncnc43)c(C=O)cc3cc4c(cc23)OCO4)cc(OC)c1OC | 2000 | 5000 | 2100 | Active | Active
CCCNCC1=Cc2cc3c(cc2[C@@H](c2cc(OC)c(OC)c(OC)c2)[C@@H]1C(=O)OCc1ccc(Cn2cnc4c(Cl)ncnc42)cc1)OCO3 | 580 | 1300 | 630 |  | 
CCCNc1ncnc2c1ncn2CCCCCCOC(=O)[C@@H]1C(C=O)=Cc2cc3c(cc2[C@H]1c1cc(OC)c(OC)c(OC)c1)OCO3 | 1200 | 5100 | 1200 | Active | Active
CCC/N=C/C1=Cc2cc3c(cc2[C@@H](c2cc(OC)c(OC)c(OC)c2)[C@@H]1C(=O)OCc1ccc(Cn2cnc4c(Cl)ncnc42)cc1)OCO3 | 59 | 740 | 90 |  | 
CCCNCC1=Cc2cc3c(cc2[C@@H](c2cc(OC)c(OC)c(OC)c2)[C@@H]1C(=O)OCCCCCCn1cnc2c(Cl)ncnc21)OCO3 | 2300 | 3500 | 2200 |  | 
COc1cc([C@@H]2c3cc4c(cc3C=C(C=O)[C@H]2C(=O)OCCCCCCn2cnc3c(Cl)ncnc32)OCO4)cc(OC)c1OC | 400 | 3100 | 770 | Active | Active
COc1cc([C@@H]2c3cc4c(cc3[C@@H](O[C@@H]3O[C@@H]5CO[C@@H](C)O[C@H]5[C@H](O)[C@H]3O)[C@H]3COC(=O)[C@H]23)OCO4)cc(OC)c1O [ETOPOSIDE] | 2200 | 7200 | 9400 |  | 
COc1cc([C@@H]2c3cc4c(cc3C=C(C=O)[C@H]2C(=O)OCCCCCCn2cnc3cncnc32)OCO4)cc(OC)c1OC | 310 | 2400 | 530 | Active | Active
COc1cc([C@@H]2c3cc4c(cc3C=C(C=O)[C@H]2C(=O)OCc2ccc(CBr)cc2)OCO4)cc(OC)c1OC | 85 | 700 | 77 |  | 
COc1cc([C@@H]2c3cc4c(cc3C=C(C=O)[C@H]2C(=O)OCc2ccc(Cn3cnc5c(Cl)ncnc53)cc2)OCO4)cc(OC)c1OC | 29 | 810 | 51 | Active | Active
COc1cc([C@@H]2c3cc4c(cc3[C@H](O)[C@@H](CO)[C@H]2C(=O)OCCCBr)OCO4)cc(OC)c1OC | 140 | 160 | 140 |  | 
COc1cc([C@@H]2c3cc4c(cc3[C@H](O)[C@@H](CO)[C@H]2C(=O)OCCCCCCBr)OCO4)cc(OC)c1OC | 250 | 350 | 160 |  | 
COc1cc([C@@H]2c3cc4c(cc3C=C(C=O)[C@H]2C(=O)OCCCn2cnc3c(Cl)ncnc32)OCO4)cc(OC)c1OC | 750 | 2400 | 910 | Active | Active
COc1cc([C@@H]2c3cc4c(cc3C=C(C=O)[C@H]2C(=O)OCCCCCCBr)OCO4)cc(OC)c1OC | 660 | 1800 | 740 |  | 
